What is called IC50 is the concentration needed to halve the response being measured.

Consider 1 compound from ChEMBL document CHEMBL3588752, “Synthesis and in Vitro Anticancer Activity of the First Class of Dual Inhibitors of REV-ERBβ and Autophagy” (J Med Chem, 2015).

Format in all cases: functional, cell-based
For one test, the system named is MDA-MB-361. Kind of test: Cytotoxicity against human MDA-MB-361 cells assessed as reduction in cell number incubated for 72 hrs. As to conditions: MDA-MB-361, 72 h. Summed up: (§1)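 RPMI-1640 with 4 mM L-glutamine and 10% FBS for culture. 2000 cells/well seeded overnight, then 72 h exposure to seven 3-fold dilutions (top 100 µM; top 900 µM for the reference autophagy inhibitor in MDA-MB-361). Cell number by CyQUANT relative to vehicle. IC50 from concentration–response curves, mean ± SEM, n ≥ 6.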

Test [1] can be described thus: Cytotoxicity against human SKBR3 cells assessed as reduction in cell number incubated for 72 hrs. As to conditions: SK-BR-3, 72 h. The gist of the method:
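McCoy's medium plus 10% FBS; 2000 cells/well, overnight attachment, 72 h treatment with seven 3-fold dilutions from 100 µM (900 µM top for the reference autophagy inhibitor). CyQUANT cell number as % of vehicle. IC50 by log(inhibitor)–response fitting, mean ± SEM of ≥6 experiments.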

A further test deals with MCF7. Kind of test: Cytotoxicity against human MCF7 cells assessed as reduction in cell number incubated for 72 hrs. As to conditions: MCF7, 72 h. The gist of the method: (§2)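 Grown in high-glucose DMEM with 4 mM L-glutamine, 10% FBS and 0.5 mM sodium pyruvate. Seeded at 2000 cells/well overnight, then treated 72 h with seven 3-fold dilutions from 100 µM. Cell number by CyQUANT, % of vehicle. IC50 by log(inhibitor)–response fit, mean ± SEM, n ≥ 6.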

Test [2] relates to HepG2. Description: Cytotoxicity against human HepG2 cells assessed as reduction in cell number incubated for 72 hrs. As to conditions: HepG2, 72 h. Summed up:
as §2

For test [3], the system named is LNCaP. Kind of test: Cytotoxicity against human LNCAP cells assessed as reduction in cell number incubated for 72 hrs. The gist of the method: as §1
Test [4] is described as follows: Reduction in GFP expression in human SKBR3 cells transfected with plasmids co-expressing GFP and shRNAs against REV-ERBbeta followed by compound treatment 24 hrs post-transfection and measured 48 hrs post dose. As to conditions: SK-BR-3.
The subject of test [5] is LNCaP. Description: Reduction in GFP expression in human LNCAP cells transfected with plasmids co-expressing GFP and shRNAs against REV-ERBbeta followed by compound treatment 24 hrs post-transfection and measured 48 hrs post dose.
Test [6] concerns HepG2. Description: Reduction in GFP expression in human HepG2 cells transfected with plasmids co-expressing GFP and shRNAs against REV-ERBbeta followed by compound treatment 24 hrs post-transfection and measured 48 hrs post dose.
A short description of test [7]: Inhibition of cell proliferation of PDAC cells (unknown origin).
Test [8] can be described thus: Inhibition of cell proliferation of breast cancer cells (unknown origin). As to conditions: Cancer cell lines.
The nature of test [9]: Inhibition of cell proliferation of lung cancer cells (unknown origin). As to conditions: Cancer cell lines.

Calls of active or inactive are those of the source. The calls are words filed in the database; no cut-off is given here.

Take `CCN(CC)CCCC(C)Nc1ccnc2cc(Cl)ccc12` (racemic) [CHLOROQUINE]: the half-maximal inhibitory concentration (IC50) in the test with MDA-MB-361 amounted to 97 µM; in test [1] it was 50.4 µM; in the test on MCF7 it was 23.4 µM; in the test on HepG2 [2], 25 µM; in the test on LNCaP [3], 32.9 µM; in test [7], 10 µM. Also, the IC50 in test [8] and in [9] was over 100 µM in each case. In addition, the outcome (in test [4]; with LNCaP [5]; in the test on HepG2 [6]) was Active.
